Key:
[1] = test system: Staphylococcus aureus; assay: Antibiofilm activity against 24 hrs preformed biofilm of Staphylococcus aureus ATCC 29213 assessed as biofilm viability at 16 ug/ml incubated for 24 hrs by crystal violet staining analysis (reference value: 18.9 1og10CFU); type: functional; settings: dose 16 µg/ml
[2] = test system: Escherichia coli; assay: Resistance ratio of compound MIC for Escherichia coli ATCC 25922 after 20 passages to compound MIC for Escherichia coli ATCC 25922 after 16 to 20 hrs by CLSI-based broth microdilution method; type: functional
Outline: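 Serial passaging: after each 24 h MIC assay, cells grown at 1/2 MIC were transferred and the MIC assayed again, for 20 passages. Done with S. aureus, E. coli and MRSA. MIC plotted against days of passage. Experiment repeated twice.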

[3] = test system: Escherichia coli; assay: Antibiofilm activity against 72 hrs preformed biofilm of Escherichia coli ATCC 25922 assessed as biofilm viability at 64 ug/ml incubated for 24 hrs by […] (reference value: 16.1 log10CFU); type: functional; settings: dose 64 µg/ml
Outline: (§1)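 E. coli from mid-log phase was diluted to ~10^5 CFU/mL in M9 medium with 0.02% casamino acids and 0.5% glycerol and formed biofilm without shaking for 72 h. Wells were PBS-washed, then treated with 2-128 µg/mL for 24 h at 37 °C; medium-only wells served as control. Cells were released with trypsin-EDTA and plated as tenfold dilutions. Viability was given as log10 CFU/well.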

[4] = test system: Escherichia coli; assay: Antibiofilm activity against 72 hrs preformed biofilm of Escherichia coli ATCC 25922 assessed as biofilm viability at 128 ug/ml incubated for 24 hrs by […] (reference value: 16.1 log10CFU); type: functional; settings: dose 128 µg/ml; outline: as §1
[5] = test system: Staphylococcus aureus; assay: Antibiofilm activity against 24 hrs preformed biofilm of Staphylococcus aureus ATCC 29213 assessed as eradication of preformed biofilm incubated for 24 hrs by crystal violet staining assay; type: functional
[6] = Selectivity index, ratio of HC50 for Sheep erythrocytes to MIC for Staphylococcus aureus ATCC 29213; type: toxicity
[7] = test system: Escherichia coli; assay: Antibiofilm activity against 72 hrs preformed biofilm of Escherichia coli ATCC 25922 assessed as biofilm viability at 4 ug/ml incubated for 24 hrs by […] (reference value: 16.1 log10CFU); type: functional; settings: dose 4 µg/ml; outline: as §1
[8] = test system: Staphylococcus aureus; assay: Antibiofilm activity against 24 hrs preformed biofilm of Staphylococcus aureus ATCC 29213 assessed as biofilm viability at 8 ug/ml incubated for 24 hrs by crystal violet staining analysis (reference value: 18.9 1og10CFU); type: functional; settings: dose 8 µg/ml

## CCCCCCCCCCCN(C[C@H]1CN(c2ccc(N3CCOCC3)c(F)c2)C(=O)O1)C(=O)[C@@H](N)CCCCN.Cl.Cl
[1]
  Activity: 8.7 log10CFU
[2]
  Ratio: 2
[3]
  Activity: 6 log10CFU
[4]
  Activity: 5.3 log10CFU
[5]
  MBEC: 64 µg/mL
  MBEC80: 50.2 µg/mL
  MBEC90: 59.8 µg/mL
[6]
  selectivity ratio: 50
[7]
  Activity: 8.5 log10CFU
[8]
  Activity: 9.9 log10CFU
